{
  "source": "ChEMBL document CHEMBL2384917",
  "about": "“Design, synthesis and biological evaluation of novel 3,4,5-trisubstituted aminothiophenes as inhibitors of p53-MDM2 interaction. Part 1” (Bioorg Med Chem, 2013)",
  "key": {"[1]": {"tested_on": "PC-3", "test": "Cytotoxicity against human p53-null PC3 cells assessed as growth inhibition after 72 hrs by SRB assay", "assay_type": "functional, cell-based", "details": "PC-3, 72 h; call rule not given here", "procedure,_shortened": "(§1)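 Cells seeded in 96-well plates, cultured overnight, then exposed to serial compound concentrations for 72 h. Fixed with 10% (w/v) TCA at 4 °C for 1 h, stained 30 min with 0.4% SRB in 1% acetic acid, washed with 1% acetic acid, bound dye dissolved in 10 mmol unbuffered Tris base, absorbance read at 515 nm. Inhibition calculated relative to untreated control wells; IC50 derived.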"}, "[2]": {"tested_on": "A549", "test": "Cytotoxicity against human A549 cells expressing wild type p53 assessed as growth inhibition after 72 hrs by SRB assay", "assay_type": "functional, cell-based", "details": "A549, 72 h", "procedure,_shortened": "as §1"}, "[3]": {"biological_target": "Tumour suppressor p53/oncoprotein Mdm2 (Homo sapiens, UniProt Q00987)", "sequence (P04637 whole entry)": "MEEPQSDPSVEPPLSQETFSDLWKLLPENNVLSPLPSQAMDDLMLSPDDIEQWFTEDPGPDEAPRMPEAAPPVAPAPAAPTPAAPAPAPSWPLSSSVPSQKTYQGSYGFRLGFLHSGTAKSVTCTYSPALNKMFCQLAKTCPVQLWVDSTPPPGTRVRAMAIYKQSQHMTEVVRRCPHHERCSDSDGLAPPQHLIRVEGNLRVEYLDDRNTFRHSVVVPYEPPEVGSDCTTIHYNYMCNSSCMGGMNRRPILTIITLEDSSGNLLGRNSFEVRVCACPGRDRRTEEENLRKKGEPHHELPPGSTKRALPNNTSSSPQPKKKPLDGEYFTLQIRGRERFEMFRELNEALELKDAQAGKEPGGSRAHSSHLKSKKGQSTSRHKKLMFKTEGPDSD", "sequence (Q00987 whole entry)": "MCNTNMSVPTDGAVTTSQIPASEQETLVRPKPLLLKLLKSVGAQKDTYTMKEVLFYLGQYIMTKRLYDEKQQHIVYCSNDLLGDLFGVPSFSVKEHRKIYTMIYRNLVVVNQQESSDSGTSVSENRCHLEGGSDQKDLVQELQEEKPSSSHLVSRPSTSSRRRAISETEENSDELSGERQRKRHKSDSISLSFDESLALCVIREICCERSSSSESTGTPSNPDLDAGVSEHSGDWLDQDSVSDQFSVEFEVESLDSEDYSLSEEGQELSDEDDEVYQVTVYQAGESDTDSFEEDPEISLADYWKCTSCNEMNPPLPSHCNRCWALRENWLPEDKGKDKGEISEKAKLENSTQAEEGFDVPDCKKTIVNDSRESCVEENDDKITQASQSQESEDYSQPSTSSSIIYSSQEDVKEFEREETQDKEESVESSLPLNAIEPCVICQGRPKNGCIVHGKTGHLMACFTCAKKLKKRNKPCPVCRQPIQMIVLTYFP", "test": "(§2) Inhibition of p53-MDM2 (unknown origin) interaction expressed in Escherichia coli BL-21 (DE3) after 1 hr by fluorescence polarization assay"}, "[4]": {"tested_on": "A549", "test": "Selectivity ratio of IC50 for human p53-null PC3 cells to IC50 for human A549 cells expressing wild type p53", "assay_type": "functional"}, "[5]": {"biological_target": "Tumour suppressor p53/oncoprotein Mdm2 (Homo sapiens, UniProt P04637+Q00987)", "sequence (P04637 whole entry)": "as the sequence (P04637 whole entry) above", "sequence (Q00987 whole entry)": "as the sequence (Q00987 whole entry) above", "test": "as §2"}},
  "note": "pIC50, pKi: −log10 of the molar value.",
  "data": [
    {"smiles": "CN1CCN(C(=O)c2c(N)sc(-c3ccc(Cl)cc3)c2-c2ccc(Cl)cc2)CC1", "values": [
      {"measurement": "pIC50", "setting": "[1]", "value": 4.88},
      {"measurement": "pIC50", "setting": "[2]", "value": 6.23},
      {"measurement": "pKi", "setting": "[3]", "value": 5.82},
      {"measurement": "Ratio IC50", "setting": "[4]", "value": 22}
    ]},
    {"smiles": "CC1CN(C(=O)c2c(N)sc(-c3ccc(Cl)cc3)c2-c2ccc(Cl)cc2)CCN1", "note": "(configuration not stated)", "values": [
      {"measurement": "pIC50", "setting": "[1]", "value": 5.14},
      {"measurement": "pIC50", "setting": "[2]", "value": 5.31},
      {"measurement": "pKi", "setting": "[3]", "value": 4.75}
    ]},
    {"smiles": "CCCCNC(=O)c1c(N)sc(-c2ccc(Cl)cc2)c1-c1ccc(Cl)cc1", "values": [
      {"measurement": "pIC50", "setting": "[1]", "value": 4.75},
      {"measurement": "pIC50", "setting": "[2]", "value": 5.09},
      {"measurement": "pKi", "setting": "[3]", "value": 6.26}
    ]},
    {"smiles": "CC(C)CNC(=O)c1c(N)sc(-c2ccc(Cl)cc2)c1-c1ccc(Cl)cc1", "values": [
      {"measurement": "pIC50", "setting": "[1]", "value": 4.68},
      {"measurement": "pKi", "setting": "[3]", "value": 5.38}
    ]},
    {"smiles": "CC(C)(C)NC(=O)c1c(N)sc(-c2ccc(Cl)cc2)c1-c1ccc(Cl)cc1", "values": [
      {"measurement": "pIC50", "setting": "[1]", "value": 4.82},
      {"measurement": "pIC50", "setting": "[2]", "value": 5.05},
      {"measurement": "pKi", "setting": "[3]", "value": 6.09}
    ]},
    {"smiles": "Nc1sc(-c2ccc(Cl)cc2)c(-c2ccc(Cl)cc2)c1C(=O)Nc1ccccc1", "values": [
      {"measurement": "pIC50", "setting": "[1]", "value": "< 4.30"},
      {"measurement": "pIC50", "setting": "[2]", "value": 4.60},
      {"measurement": "pKi", "setting": "[3]", "value": "< 4.30"}
    ]},
    {"smiles": "Nc1sc(-c2ccc(Cl)cc2)c(-c2ccc(Cl)cc2)c1C(=O)NCc1ccccc1", "values": [
      {"measurement": "pIC50", "setting": "[1]", "value": 4.50},
      {"measurement": "pIC50", "setting": "[2]", "value": 4.79},
      {"measurement": "pKi", "setting": "[3]", "value": 6.82}
    ]},
    {"smiles": "COc1ccc(CNC(=O)c2c(N)sc(-c3ccc(Cl)cc3)c2-c2ccc(Cl)cc2)cc1", "values": [
      {"measurement": "pIC50", "setting": "[1]", "value": 4.53},
      {"measurement": "pIC50", "setting": "[2]", "value": 4.74},
      {"measurement": "pKi", "setting": "[3]", "value": 6.19}
    ]},
    {"smiles": "CC(=O)Nc1sc(-c2ccc(Cl)cc2)c(-c2ccc(Cl)cc2)c1C(=O)N1CCCCC1", "values": [
      {"measurement": "pIC50", "setting": "[1]", "value": 4.99},
      {"measurement": "pIC50", "setting": "[2]", "value": 5.22},
      {"measurement": "pKi", "setting": "[3]", "value": 5.45}
    ]},
    {"smiles": "O=C(CCN1CCOCC1)Nc1sc(-c2ccc(Cl)cc2)c(-c2ccc(Cl)cc2)c1C(=O)N1CCCCC1", "values": [
      {"measurement": "pIC50", "setting": "[1]", "value": "< 4.60"},
      {"measurement": "pIC50", "setting": "[2]", "value": "< 4.60"},
      {"measurement": "Ki", "setting": "[5]", "value": "Not Active"}
    ]},
    {"smiles": "CS(=O)(=O)Nc1sc(-c2ccc(Cl)cc2)c(-c2ccc(Cl)cc2)c1C(=O)NC1CC1", "values": [
      {"measurement": "pKi", "setting": "[3]", "value": "< 4.30"}
    ]},
    {"smiles": "CCOC(=O)Nc1sc(-c2ccc(Cl)cc2)c(-c2ccc(Cl)cc2)c1C(=O)NC1CC1", "values": [
      {"measurement": "pIC50", "setting": "[1]", "value": 4.56},
      {"measurement": "pIC50", "setting": "[2]", "value": 4.40},
      {"measurement": "Ki", "setting": "[5]", "value": "Not Active"}
    ]},
    {"smiles": "O=C(NCCN1CCOCC1)Nc1sc(-c2ccc(Cl)cc2)c(-c2ccc(Cl)cc2)c1C(=O)NC1CC1", "values": [
      {"measurement": "Ki", "setting": "[5]", "value": "Not Active"}
    ]},
    {"smiles": "CCN(CC)CCNC(=O)Nc1sc(-c2ccc(Cl)cc2)c(-c2ccc(Cl)cc2)c1C(=O)NC1CC1", "values": [
      {"measurement": "Ki", "setting": "[5]", "value": "Not Active"}
    ]},
    {"smiles": "COC(=O)c1c(N)sc(-c2ccc(Cl)cc2)c1-c1ccc(Cl)cc1", "values": [
      {"measurement": "pKi", "setting": "[3]", "value": 5.82}
    ]},
    {"smiles": "Nc1sc(-c2ccc(Cl)cc2)c(-c2ccc(Cl)cc2)c1C(=O)NC1CC1", "values": [
      {"measurement": "pKi", "setting": "[3]", "value": 6.27}
    ]},
    {"smiles": "Nc1sc(-c2ccc(Cl)cc2)c(-c2ccc(Cl)cc2)c1C(=O)NC1CCC1", "values": [
      {"measurement": "pIC50", "setting": "[1]", "value": 4.61},
      {"measurement": "pIC50", "setting": "[2]", "value": 4.90},
      {"measurement": "pKi", "setting": "[3]", "value": 5.95}
    ]},
    {"smiles": "Nc1sc(-c2ccc(Cl)cc2)c(-c2ccc(Cl)cc2)c1C(=O)NC1CCCC1", "values": [
      {"measurement": "pIC50", "setting": "[1]", "value": 4.67},
      {"measurement": "pIC50", "setting": "[2]", "value": 5.17},
      {"measurement": "pKi", "setting": "[3]", "value": 6.27}
    ]},
    {"smiles": "Nc1sc(-c2ccc(Cl)cc2)c(-c2ccc(Cl)cc2)c1C(=O)NC1CCCCC1", "values": [
      {"measurement": "pKi", "setting": "[3]", "value": 6.64}
    ]},
    {"smiles": "Nc1sc(-c2ccc(Cl)cc2)c(-c2ccc(Cl)cc2)c1C(=O)NC1CCC(O)CC1", "note": "(configuration not stated)", "values": [
      {"measurement": "pIC50", "setting": "[1]", "value": 5.25},
      {"measurement": "pIC50", "setting": "[2]", "value": 6.60},
      {"measurement": "pKi", "setting": "[3]", "value": 6.00},
      {"measurement": "Ratio IC50", "setting": "[4]", "value": 22}
    ]},
    {"smiles": "Nc1sc(-c2ccc(Cl)cc2)c(-c2ccc(Cl)cc2)c1C(=O)N1CCCC1", "values": [
      {"measurement": "pKi", "setting": "[3]", "value": 6.13}
    ]},
    {"smiles": "Nc1sc(-c2ccc(Cl)cc2)c(-c2ccc(Cl)cc2)c1C(=O)N1CCCCC1", "values": [
      {"measurement": "pIC50", "setting": "[1]", "value": 4.84},
      {"measurement": "pIC50", "setting": "[2]", "value": 5.34},
      {"measurement": "pKi", "setting": "[3]", "value": 5.92}
    ]},
    {"smiles": "CC1CCN(C(=O)c2c(N)sc(-c3ccc(Cl)cc3)c2-c2ccc(Cl)cc2)CC1", "values": [
      {"measurement": "pIC50", "setting": "[1]", "value": 5.24},
      {"measurement": "pIC50", "setting": "[2]", "value": 5.76},
      {"measurement": "pKi", "setting": "[3]", "value": 6.10}
    ]},
    {"smiles": "Nc1sc(-c2ccc(Cl)cc2)c(-c2ccc(Cl)cc2)c1C(=O)N1CCCCC1=O", "values": [
      {"measurement": "pIC50", "setting": "[1]", "value": 5.31},
      {"measurement": "pIC50", "setting": "[2]", "value": 5.74},
      {"measurement": "pKi", "setting": "[3]", "value": 5.81}
    ]},
    {"smiles": "Nc1sc(-c2ccc(Cl)cc2)c(-c2ccc(Cl)cc2)c1C(=O)N1CCC(=O)CC1", "values": [
      {"measurement": "pIC50", "setting": "[1]", "value": 5.87},
      {"measurement": "pIC50", "setting": "[2]", "value": 5.70},
      {"measurement": "pKi", "setting": "[3]", "value": 5.66}
    ]},
    {"smiles": "Nc1sc(-c2ccc(Cl)cc2)c(-c2ccc(Cl)cc2)c1C(=O)N1CCC(=O)CC1=O", "values": [
      {"measurement": "pIC50", "setting": "[1]", "value": 5.03},
      {"measurement": "pIC50", "setting": "[2]", "value": 5.39},
      {"measurement": "pKi", "setting": "[3]", "value": 5.45}
    ]},
    {"smiles": "Nc1sc(-c2ccc(Cl)cc2)c(-c2ccc(Cl)cc2)c1C(=O)N1CCOCC1", "values": [
      {"measurement": "pIC50", "setting": "[1]", "value": 4.93},
      {"measurement": "pIC50", "setting": "[2]", "value": 5.73},
      {"measurement": "pKi", "setting": "[3]", "value": 6.37},
      {"measurement": "Ratio IC50", "setting": "[4]", "value": 6}
    ]},
    {"smiles": "Nc1sc(-c2ccc(Cl)cc2)c(-c2ccc(Cl)cc2)c1C(=O)N1CCNCC1", "values": [
      {"measurement": "pIC50", "setting": "[1]", "value": 5.57},
      {"measurement": "pIC50", "setting": "[2]", "value": 5.99},
      {"measurement": "pKi", "setting": "[3]", "value": 5.17}
    ]}
  ]
}
